How the values were obtained:
[1] = Efflux ratio of permeability from basolateral to apical side to apical to basolateral side in human Caco2 cells; type: ADME, cell-based; conditions: Caco-2
[2] = Apparent permeability of the compound from basolateral to apical side in human Caco2 cells by LC-MS/MS analysis; type: ADME, cell-based; conditions: Caco-2
In short: (§1)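 Caco-2 monolayers ([…] cells seeded on polycarbonate inserts, 0.4 μm pores), kept in 90% air/10% CO2. Transport run at 37 °C across a 6.5/7.4 pH gradient, started by adding 10 μM drug to the donor side. Papp = (ΔQ/Δt)/(A·C0), from steady-state flux, filter area and initial donor concentration. LC-MS/MS quantitation. Mean ± SD of triplicates.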

[3] = Apparent permeability of the compound from apical to basolateral side in human Caco2 cells at pH 6.5/7.4 by LC-MS/MS analysis; type: ADME, cell-based; conditions: Caco-2, pH 6.5; in short: as §1
[4] = Apparent solubility of the compound in fasted state simulated intestinal fluid at pH 6.5 by shake flask method relative to ciprofloxacin; type: physicochemical; conditions: simulated gi fluid
In short: (§2)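 Small-scale shake flask. Excess solid in 500 μL medium (n = 3): USP pH 7.4 phosphate buffer, or pH 6.5 phosphate buffer or FaSSIF per Galia. Supernatant assayed by LC-MS/MS.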

[5] = Apparent solubility of the compound in phosphate buffer at pH 6.5 by shake flask method relative to ciprofloxacin; type: physicochemical; in short: as §2
[6] = Apparent solubility of the compound in phosphate buffer at pH 7.4 by shake flask method relative to ciprofloxacin; type: physicochemical; in short: as §2

SMILES	efflux ratio [1]	Papp B→A [2]	Papp A→B [3]	fold change (FC) [4]	fold change (FC) [5]	fold change (FC) [6]
O=C(OCc1ccccc1)c1cn(C2CC2)c2cc(N3CCNCC3)c(F)cc2c1=O	18	116 ×10⁻⁶ cm/s	6.42 ×10⁻⁶ cm/s	–	–	–
CCCCCCOC(=O)c1cn(C2CC2)c2cc(N3CCNCC3)c(F)cc2c1=O	19	264 ×10⁻⁶ cm/s	13.9 ×10⁻⁶ cm/s	–	–	–
CCOC(=O)c1cn(C2CC2)c2cc(N3CCNCC3)c(F)cc2c1=O [CIPROFLOXACIN ETHYL ESTER]	7	24.3 ×10⁻⁶ cm/s	3.45 ×10⁻⁶ cm/s	2	2	2
CC(C)OC(=O)c1cn(C2CC2)c2cc(N3CCNCC3)c(F)cc2c1=O	7	35.2 ×10⁻⁶ cm/s	4.69 ×10⁻⁶ cm/s	0.5	0.5	0.5
CCCOC(=O)c1cn(C2CC2)c2cc(N3CCNCC3)c(F)cc2c1=O	146	62.8 ×10⁻⁶ cm/s	0.43 ×10⁻⁶ cm/s	0.5	0.5	0.5
CCCCOC(=O)c1cn(C2CC2)c2cc(N3CCNCC3)c(F)cc2c1=O	13	65.9 ×10⁻⁶ cm/s	4.95 ×10⁻⁶ cm/s	10	27	4
COC(=O)c1cn(C2CC2)c2cc(N3CCNCC3)c(F)cc2c1=O	19	19.7 ×10⁻⁶ cm/s	1.01 ×10⁻⁶ cm/s	111	66	48

Source: ChEMBL document CHEMBL2321693, “Optimizing solubility and permeability of a biopharmaceutics classification system (BCS) class 4 antibiotic drug using lipophilic fragments disturbing the crystal lattice” (J Med Chem, 2013)
